Substitutions are numbered along the chain they refer to. Blank lines part the entries; values can stand above or below the molecule they belong to. Peptide text beside a SMILES is read from it. * marks the point of attachment. Dansyl = CN(C)c1cccc2c(S(=O)(=O)*)cccc12
Key:
[1] = target: Tiam1 PDZ domain (wild-type) (Homo sapiens, UniProt Q13009); experiment: Equilibrium fluorescence anisotropy binding of dansylated peptides
In short: (§1)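 Purified PDZ domains were titrated from a 1.5 mM stock into 1 μM N-terminally dansylated peptide at 25 °C in a stirred cuvette. Proteins were expressed in E. coli BL21(DE3), purified by Ni-chelate and size-exclusion chromatography, and His6-tag cleaved by TEV; Tiam2 is mouse residues 809–994; mutants made by site-directed mutagenesis. Anisotropy ex 340/em 550 nm, buffer-blank corrected. Kd from hyperbolic fit, mean of ≥3 independent runs; ΔG = RT ln Kd (298.15 K).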

[2] = target: T1, Tiam2 PDZ domain (Mus musculus, UniProt Q6ZPF3); experiment: as above
T1 sequence (Q6ZPF3 908-997 limits assumed): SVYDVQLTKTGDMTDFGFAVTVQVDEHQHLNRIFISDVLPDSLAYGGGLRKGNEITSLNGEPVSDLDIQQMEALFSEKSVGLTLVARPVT
In short: as §1

[3] = target: T2, Tiam1 peptide 3; experiment: fluorescence anisotropy
T2 chain: YAAKAFRF

[4] = target: T3, Tiam1 peptide 2; experiment: fluorescence anisotropy
T3 chain: YAAEKYWA

[5] = target: T4, Caspr4 (Homo sapiens); experiment: fluorescence anisotropy
T4 chain: ENQKEYFF

[6] = target: T5, Syndecan1 (Homo sapiens); experiment: fluorescence anisotropy
T5 chain: TKQEEFYA

Sequence of Tiam1 PDZ domain (wild-type) (Q13009 841-930 limits assumed): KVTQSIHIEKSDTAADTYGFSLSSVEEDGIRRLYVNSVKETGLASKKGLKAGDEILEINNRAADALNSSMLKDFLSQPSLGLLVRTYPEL

Kd [1]: > 250 µM | Kd [2]: 77.6 ± 2.4 µM
Molecule: CC(C)[C@H](NC(=O)[C@H](Cc1ccc(O)cc1)NC(=O)[C@@H](NC(=O)[C@H](CCCNC(=N)N)NC(=O)[C@H](CCCCN)NC(=O)[C@H](C)NC(=O)[C@H](C)NC(=O)[C@H](Cc1ccc(O)cc1)NS(=O)(=O)c1cccc2c(N(C)C)cccc12)[C@@H](C)O)C(=O)O [Tiam2 peptide 1 (Group I)] (Dansyl-YAAKRTYV-OH)

Kd [1]: > 250 µM | Kd [2]: 9.9 ± 2.2 µM
Molecule: C[C@H](NC(=O)[C@H](C)NC(=O)[C@H](Cc1ccc(O)cc1)NS(=O)(=O)c1cccc2c(N(C)C)cccc12)C(=O)NCC(=O)N[C@@H](CCCNC(=N)N)C(=O)N[C@@H](CCCCN)C(=O)N[C@@H](Cc1c[nH]cn1)C(=O)N[C@@H](Cc1ccccc1)C(=O)O [Tiam2 peptide 2 (Group II)] (Dansyl-YAAGRKHF-OH)

Kd [1]: > 250 µM | Kd [2]: 28.7 ± 4.9 µM
Molecule: CC[C@H](C)[C@H](NC(=O)[C@H](CC(C)C)NC(=O)[C@H](C)NC(=O)[C@H](C)NC(=O)[C@H](Cc1ccc(O)cc1)NS(=O)(=O)c1cccc2c(N(C)C)cccc12)C(=O)N[C@@H](Cc1c[nH]cn1)C(=O)N[C@@H](CCCCN)C(=O)N[C@@H](Cc1ccccc1)C(=O)O [Tiam2 peptide 3 (Group II)] (Dansyl-YAALIHKF-OH)

Further lines, the molecule ahead of its results:

Molecule: C[C@H](NC(=O)[C@H](C)NC(=O)[C@H](Cc1ccc(O)cc1)NS(=O)(=O)c1cccc2c(N(C)C)cccc12)C(=O)N[C@@H](CCCCN)C(=O)N[C@@H](C)C(=O)N[C@@H](Cc1ccccc1)C(=O)N[C@@H](CCCNC(=N)N)C(=O)N[C@@H](Cc1ccccc1)C(=O)O [Tiam1 peptide 3 (Group II)] (Dansyl-YAAKAFRF-OH)
Kd [1]: 200 ± 50 µM | Kd [2]: 7.7 ± 1.3 µM

B1: Tiam1 PDZ (protein)
chain: VTQSIHIEKSDTAADTYGFSLSSVEEDGIRRLYVNSVKETGLASKKGLKAGDEILEINNRAADALNSSML
Kd [3]: 200 µM | Kd [4]: 90.3 µM | Kd [5]: 19 µM

B2: Tiam1 PDZ (protein)
chain: B1 chain with L70M
Kd [6]: 34.7 µM | Kd [5]: 14 µM

Reference: article PMC3059893 (Biochemistry, 2011)
